Compound activity deposited in PubChem by The Scripps Research Institute Molecular Screening Center.
Only some compounds are listed: those with a hit (about 2.4% of all), similar ones and a draw of the others.
NPY-Y1 PAM-ag: potentiates or activates human NPY-Y1 receptor | activation, % at 3.6 µM | AID 1304 | NPY-Y1 expressing cells, potentiator/agonist activation | hit rate 0.37% among 220,000; in the data active = activation above about 33%, passing the limit was not always enough;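 note: cells stimulated with NPY at EC10 then isoproterenol at EC100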
Target sequence (P25929 whole entry, looked up): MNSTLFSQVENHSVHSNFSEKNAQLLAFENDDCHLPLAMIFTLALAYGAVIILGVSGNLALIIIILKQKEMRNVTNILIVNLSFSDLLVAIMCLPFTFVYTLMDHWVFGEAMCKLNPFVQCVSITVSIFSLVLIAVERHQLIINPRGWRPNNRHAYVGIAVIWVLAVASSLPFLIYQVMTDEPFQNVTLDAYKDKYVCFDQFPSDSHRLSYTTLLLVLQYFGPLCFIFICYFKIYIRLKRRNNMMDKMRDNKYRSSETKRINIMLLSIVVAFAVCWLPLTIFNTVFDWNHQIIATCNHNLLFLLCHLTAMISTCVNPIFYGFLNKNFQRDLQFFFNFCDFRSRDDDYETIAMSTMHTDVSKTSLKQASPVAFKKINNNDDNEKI
S1P4 agonist: activates the human S1P4 receptor. S1P4-expressing cell line, agonist reporter assay. hit rate 0.35% among 220,000. AID 1509. O95977. activation, % at 4.98 µM; in the data active = activation above about 11%
S1P4 antag: antagonists of human S1P4 receptor; O95977; S1P4-expressing cells, antagonist mode, reporter read-out; inhibition, % at 4.98 µM; hit rate 0.26% among 220,000; AID 1510; in the data active = inhibition above about 29%
NPY Y2 blocker: NPY-Y2 (human) receptor antagonism; inhibition, % at 2.7 µM; AID 793; hit rate 0.99% among 140,000; NPY-Y2 expressing cells, antagonist mode; P49146
NPY-Y2 PAM-ag: potentiates or activates human NPY-Y2 receptor; cells expressing NPY-Y2, potentiator/agonist read-out; P49146; AID 1359; activation, % at 3.6 µM; hit rate 0.45% among 220,000; in the data active = activation above about 27%;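 note: cells stimulated with NPY near EC25 plus isoproterenol at EC100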
NPY-Y1 antag: NPY-Y1 (human) receptor antagonism | hit rate 1% among 200,000 | P25929 | inhibition, % at 3.6 µM | AID 1040 | HEK293-CNG Y1 cells, membrane potential fluorescence; NPY at EC95, then isoproterenol;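 active = inhibition above the campaign mean inhibition of all tested compounds plus 3 SD, cut at about 20% in these data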
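Test system: HEK293 cells co-expressing NPY Y1 receptor and cyclic-nucleotide gated channel; Also added: NPY (25 nM), isoproterenol (1 µM), Ro 20-1724 (25 µM); Compound dosing: one concentration, 3.6 µM, in 0.4% DMSO; Timing: dye 3 h, compound 60 min room temperature, stimulation 45 min; Technique: Membrane-potential fluorescent dye readout.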
NPY-Y1 ant conf: confirmation of human neuropeptide Y receptor Y1 antagonists; shares compounds with NPY-Y1 antag; HEK293-CNG NPY-Y1, membrane potential fluorescence, cAMP; NPY challenge against isoproterenol-raised cAMP; inhibition, % at 3.6 µM; hit rate 21% among 1,200; AID 1254; in the data active = inhibition above about 20%
NPY-Y2 antag ct: human NPY-Y2 antagonism in NPY-Y1 counter-screen | hit rate 28% among 1,200 | HEK293 NPY-Y2 CNG membrane potential fluorescence; cells given NPY, then isoproterenol | AID 1255 | shares compounds with NPY-Y1 antag | inhibition, % at 3.6 µM
Of the large screens only hits and unclear results are named; the others gave an inactive call (follow-up assays come after a bar, where shown). Cut-off read from the data, not from the text of the source, unless noted: active = inhibition above about 17%; inactive = the rest.

CCOc1ccccc1NC(=O)c1ccccc1-c1nc(-c2ccccc2OC)no1	NPY-Y1 antag 43 | NPY-Y1 ant conf 24 | NPY-Y2 antag ct 23
CC(C(=O)N1CCCc2ccccc21)N1C(=O)c2ccccc2C1=O (configuration not stated)	none
COc1cc(-c2c(C#N)c(N)nc3c2CCCC3)ccc1O	none
Cc1ccccc1CN(C)C(C)C(=O)Nc1ccccc1F (configuration not stated)	NPY-Y1 antag 22.7 (no result: NPY Y2 blocker) | NPY-Y1 ant conf inactive | NPY-Y2 antag ct inactive
Cc1cc(C)c(CN2CCC(CO)(CCOc3ccccc3)CC2)cc1C	NPY-Y1 antag 30 (no result: NPY Y2 blocker) | NPY-Y1 ant conf inactive | NPY-Y2 antag ct 23
O=C(Nc1ccc(C(=O)OC[C@@H]2CCCN3CCCC[C@H]23)cc1)c1cccc(Br)c1	none
Cc1ccccc1-n1cnc2cc(NCc3cccs3)ccc21	none
CCOc1ccc(NCC(=O)N/N=C/C=C/c2ccccc2)cc1	none
N=c1n(Cc2ccccc2Cl)c2ccccc2n1CC(O)c1ccco1 (configuration not stated)	NPY-Y1 antag 28 (no result: NPY Y2 blocker) | NPY-Y1 ant conf inactive | NPY-Y2 antag ct 25
Cc1cc(C)cc(OCc2nc3ncc(Br)cc3[nH]2)c1	none
Cn1cc(C(=O)N/N=C/C2=C(N3CCOCC3)C(=C\c3ccccc3)/CC2)ccc1=O	none
COc1ccc(OCC(=O)N/N=C/C=C/c2ccccc2)cc1	NPY-Y1 antag 23 | NPY-Y1 ant conf inactive | NPY-Y2 antag ct inactive
CCOC(=O)c1nc(NNC(C)=O)sc1C	none (no result: NPY Y2 blocker)
CC(C)(C)n1nnnc1C(c1cccs1)N(Cc1ccccc1)Cc1cccnc1 (configuration not stated)	NPY-Y1 antag 26 | NPY-Y1 ant conf inactive | NPY-Y2 antag ct inactive
Cc1ccccc1OCc1n(CC(=O)OC2CC(C)CCC2C(C)C)c2ccccc2[n+]1C (configuration not stated)	NPY-Y1 antag 29 (no result: NPY Y2 blocker) | NPY-Y1 ant conf 36 | NPY-Y2 antag ct 42
COC(=O)C(CC(C)C)NC(=O)C(Cc1ccccc1)NC(=O)C1CCCN1C(=O)OC(C)(C)C (configuration not stated)	none (no result: NPY Y2 blocker)
N#CCC(=N)N1CCN(c2ccccc2Cl)CC1	none
CCN(Cc1ccccc1)C(=O)c1nn(-c2ccc(OC)cc2)c(=O)c2c1c1ccccc1n2C	NPY-Y1 antag 38.2 (no result: NPY Y2 blocker) | NPY-Y1 ant conf 42.5 | NPY-Y2 antag ct 23.6
CCCCN(CCCC)CC(O)COc1ccccc1C(=O)Nc1ccccc1 (configuration not stated)	NPY-Y1 antag 45.6 (no result: NPY Y2 blocker) | NPY-Y1 ant conf inactive | NPY-Y2 antag ct 18.2
Cc1c(C)n(Cc2ccccc2)c2ccc(C(=O)OCCCN(C)C)cc12	NPY-Y1 antag 22.4 (no result: NPY Y2 blocker) | NPY-Y1 ant conf 29.0 | NPY-Y2 antag ct 36.8
CCC(=O)Nc1nc(-c2ccc3c(c2)CC(C)N3S(C)(=O)=O)cs1 (configuration not stated)	none (no result: NPY Y2 blocker)
CN(C)Cc1cc(CCNC(=O)c2ccc(Cl)cc2)ccc1O	NPY-Y1 antag 21.5 | NPY-Y1 ant conf inactive | NPY-Y2 antag ct inactive
CC(/C=C/c1ccc2c(c1)OCO2)=N/NC(=O)c1cccnc1	none
CC(C)C(=O)N1CCN(c2ccccc2NC(=O)c2ccc(C#N)cc2F)CC1	NPY-Y1 antag 42 (no result: NPY Y2 blocker) | NPY-Y1 ant conf inactive | NPY-Y2 antag ct inactive
O=C(N=C1SCC(=O)N1c1ccccc1Cl)c1ccccc1	none (no result: NPY Y2 blocker)
CC(C(=O)N1CCOCC1)n1cc([N+](=O)[O-])cn1 (configuration not stated)	none (no result: NPY Y2 blocker)
CCCn1c(C(=O)OC)cc2c1ccn2-c1ccc(F)cc1	NPY-Y1 antag 55 | NPY-Y1 ant conf inactive | NPY-Y2 antag ct inactive
